# According to ChEMBL document CHEMBL1134768, “Identification of a putative binding site for [2',5'-bis-O-(tert-butyldimethylsilyl)-beta-D-ribofuranosyl]-3'-spiro-5''-(4''-amino-1'',2''-oxathiole-2'',2''-dioxide)thymine (TSAO) derivatives at the p51-p66 interface of HIV-1 reverse transcriptase” (J Med Chem, 2001):
# What was measured:
# [1] = tested on: CCRF-CEM; experiment: Inhibitory activity against HIV-2 in CEM cell culture.; assay type: functional, cell-based; details: Homo sapiens
# [2] = tested on: MT4; experiment: Inhibitory activity against HIV-2 in MT-4 cell culture.; assay type: functional, cell-based; details: Homo sapiens
# [3] = tested on: CCRF-CEM; experiment: Inhibitory activity against HIV-1 in CEM cell culture.; assay type: functional, cell-based; details: Homo sapiens
# Procedure, shortened: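 CEM cells at about 200000-300000 cells/mL infected with HIV-1 (IIIB), then added to serial dilutions of compound. After 4 days at 37 °C, syncytium formation was scored by microscopy.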
# [4] = tested on: MT4; experiment: Inhibitory activity against HIV-1 in MT-4 cell culture.; assay type: functional, cell-based; details: Homo sapiens
# Procedure, shortened: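 MT-4 cells at about 200000-300000 cells/mL infected with HIV-1 (IIIB) and incubated with serial compound dilutions for 5 days at 37 °C. Viable cells were counted by trypan blue exclusion.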
# [5] = molecular target: Human immunodeficiency virus type 1 reverse transcriptase (Human immunodeficiency virus 1, UniProt Q72547); experiment: Inhibitory activity against wild-type HIV-1 reverse transcriptase
# [6] = molecular target: Human immunodeficiency virus type 1 reverse transcriptase (Human immunodeficiency virus 1, UniProt Q72547, R172A); experiment: Inhibitory activity against R172A mutant reverse transcriptase
# [7] = molecular target: Human immunodeficiency virus type 1 reverse transcriptase (Human immunodeficiency virus 1, UniProt Q72547, E138K); experiment: Inhibitory activity against E138K mutant reverse transcriptase
structure (smiles),measurement,setting,value
CC1=CNC(=O)N([C@@H]2O[C@H](CO[Si](C)(C)C(C)(C)C)[C@@]3(OS(=O)(=O)C=C3N)[C@H]2O[Si](C)(C)C(C)(C)C)C1,EC50,[1],> 10000 nM
same,EC50,[2],> 10000 nM
same,EC50,[3],120 nM
same,EC50,[4],230 nM
Cc1cn([C@@H]2O[C@H](CO[Si](C)(C)C(C)(C)C)[C@@]3(OS(=O)(=O)C=C3N)[C@H]2O[Si](C)(C)C(C)(C)C)c(=O)[nH]c1=S,EC50,[1],> 2000 nM
same,EC50,[2],> 10000 nM
same,EC50,[3],170 nM
same,EC50,[4],170 nM
CC1=CN([C@@H]2O[C@H](CO[Si](C)(C)C(C)(C)C)[C@@]3(OS(=O)(=O)C=C3N)[C@H]2O[Si](C)(C)C(C)(C)C)C(=O)NC1,EC50,[1],> 2000 nM
same,EC50,[2],> 10000 nM
same,EC50,[3],100 nM
same,EC50,[4],200 nM
Cc1cn([C@@H]2O[C@H](CO[Si](C)(C)C(C)(C)C)[C@@]3(OS(=O)(=O)C=C3N)[C@H]2O[Si](C)(C)C(C)(C)C)c(=O)n(CCCO)c1=O,EC50,[1],> 2000 nM
same,EC50,[2],> 2000 nM
same,EC50,[3],10 nM
same,EC50,[4],30 nM
Cc1cn([C@@H]2O[C@H](CO[Si](C)(C)C(C)(C)C)C3(OS(=O)(=O)C=C3N)[C@H]2O[Si](C)(C)C(C)(C)C)c(=O)[nH]c1=O (stereo partly drawn),EC50,[1],> 20000 nM
same,EC50,[2],> 20000 nM
same,IC50,[5],6100 nM
same,IC50,[6],627 nM
same,IC50,[7],> 848000 nM
CC(C)=CCOc1cc(NC(=S)c2ccoc2C)ccc1Cl [UC 781],IC50,[5],23.8 nM
same,IC50,[6],20.8 nM
same,IC50,[7],226 nM
Cc1cn([C@@H]2O[C@H](CO[Si](C)(C)C(C)(C)C)[C@@]3(OS(=O)(=O)C=C3N)[C@H]2O[Si](C)(C)C(C)(C)C)c(=O)n(C)c1=O,EC50,[1],> 200000 nM
same,EC50,[2],> 200000 nM
same,EC50,[3],60 nM
same,EC50,[4],50 nM
